Results as given in article PMC11533052 (Nanoscale Advances, 2024).

Assays:
4T1 tumor-bearing mice [1] = assay: In vivo biological distribution analysis; design: species or system BALB/c mice; details: DiR 1 mg kg^−1 s.c. near the tumor, n = 3
Method in brief: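 4T1 tumor-bearing mice (tumor about 200 mm3) were randomised (n = 3) to free near-infrared dye DiR at 1 mg kg-1 or hydrogel-loaded DiR at the equivalent dose, injected s.c. near the tumor at 100 μL/20 g. Anaesthetised mice were imaged live at 1, 6, 12, 24, 48 and 96 h (λex 748 nm, λem 780 nm). At 96 h, mice were euthanised and organs collected.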

4T1 tumor-bearing mice [2] = assay: In vivo anti-tumor research in 4T1 tumor-bearing mice; design: species or system BALB/c mice
Method in brief: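 Female BALB/c mice (6 weeks, 16–18 g) received 4T1 cells (1 × 10^7 cells per mL, 100 μL) s.c. into the right forelimb axilla. At about 100 mm3 tumor volume, mice were randomised (n = 5) to saline, free drug, or drug-loaded hydrogel (1 mg mL-1 drug : 20 mg mL-1 peptide). Dosing was s.c. near the tumor at 100 μL/20 g, giving […], on day 1. Weight and tumor volume were recorded. Tumors and organs were taken at day 7, formalin-fixed, H&E and TUNEL stained.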

Row | ex vivo fluorescence distribution in tumor and organs (4T1 tumor-bearing mice [1]; 96 hours after administration) | in vivo fluorescence over time (4T1 tumor-bearing mice [1]; live imaging 1–96 hours) | Compound | tumor growth inhibition (4T1 tumor-bearing mice [2]; 7 days, versus NS group, n = 5) | body weight of mice at start (4T1 tumor-bearing mice [2]; day 1, s.c. near the tumor, DOX 1 mg mL^−1, 100 μL/20 g, n = 5) | histology of major organs (H&E) (4T1 tumor-bearing mice [2]; heart, liver, spleen, lung, kidney after 7 days of treatment) | body weight of mice at end (4T1 tumor-bearing mice [2]; within 7 days, s.c. near the tumor, DOX 1 mg mL^−1, 100 μL/20 g, n = 5)
1 | widespread fluorescence distribution | rapidly decreased over time | CCCCCCCCCCCCCCCCCCN1/C(=C/C=C/C=C/C=C/C2=[N+](CCCCCCCCCCCCCCCCCC)c3ccccc3C2(C)C)C(C)(C)c2ccccc21.[I-] [DiR] |  |  |  | 
2 |  |  | COc1cccc2c1C(=O)c1c(O)c3c(c(O)c1C2=O)C[C@@](O)(C(=O)CO)C[C@@H]3O[C@H]1C[C@H](N)[C@H](O)[C@H](C)O1 [DOX, doxorubicin] | significant tumor growth inhibition | 18.8 g | significant necrosis of heart and liver cells | 16.9 g
